Results on 48 sequences are retold here after the EternaBench riboswitch data.

This data set concerns MS2 coat protein. The experiment in a line: apparent Kd, MS2 coat protein; higher = weaker binding; RNA-MaP array; FMN 200 µM where present. The essentials:
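Stalled E. coli RNA polymerase transcribed the designs on Illumina sequencing-chip clusters. SNAP-549-labelled MS2 coat protein was titrated from 0.7 or 1.5 nM, doubling to 3 µM, without and then with constant ligand, in 100 mM Tris-HCl pH 7.5, 80 mM KCl, 4 mM MgCl2, BSA, DTT, yeast tRNA and Tween-20. Per-cluster binding curves were fitted to green signal normalised to red-channel RNA signal and control-cluster median Fmax. The apparent Kd is the median of the filtered fits.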

The mark [1] stands for this setting: designed as: OFF switch for flavin mononucleotide, no ligand.
[2] abbreviates: ligand present: flavin mononucleotide, designed as: OFF switch for flavin mononucleotide.
[3] abbreviates: designed as: ON switch for flavin mononucleotide, no ligand.
[4] abbreviates: ligand present: flavin mononucleotide, designed as: ON switch for flavin mononucleotide.

As usually defined, the apparent Kd is the concentration giving half-maximal binding under the conditions of the assay.

With “UAUUAGUGAGGAUAUGAGUCGUAGAACAAUAGUACUACGUCUCAGAAGGCACAUGAGGAUCACCCAUGUUCCUU”, the “apparent Kd” value is, setting by setting: under setting [1], 13.6 nM; under setting [2], 44.9 nM.
On to “GAUUAACAUGAGGAUCACCCAUGUGAGGAUAUGGACUUGCCCACUUAACCAUUAGAGUCUAGAAGGCGCAUCUA”, for which the “apparent Kd” value by setting is: under setting [1], 29.4 nM; under setting [2], 25.5 nM.
Regarding “AGGAAACAUGAGGAUCACCCAUGUAAAUAUGGGCGAGGAUAUCGAAAGAAAAGAAAGAAACGAGAAGGCGCAAAAG”, the “apparent Kd” value is, setting by setting: under setting [3], 324 nM; under setting [4], 77.7 nM.
As to “GGACGUCUCGUUUACAUGAGGAUCACCCAUGUCGAUAGACAUGAGGAUAUGGAUCCGAAUCGGAUCCAGAAGGCAUGGACGUCC”, the “apparent Kd” value under setting [3] worked out at 486 nM and the “apparent Kd” value under setting [4] is 35 nM.
As for “GGAUCGAAAGUGAGGAUAUGCUGGUCCUUGGAUCAGCAGAAGGCACAUGAGGAUCACCCAUGUUUCCACGGUCC”, the “apparent Kd” value runs as follows: under setting [1], 19.5 nM; under setting [2], 91 nM.
For “UAGAAGUCAGGAUAUGCAUGGCGGGACUUGCGUCGUGGCGUGCAGAAGGGACAUGAGGAUCACCCAUGUAAAGC”, the “apparent Kd” value runs as follows: under setting [1], 49 nM; under setting [2], 43 nM.
Regarding “GUAGCUAUCGGAGGAUAUUCAUACCGGAAACGGACAUGAGGAUCACCCAUGUGUCGAAAGCCUUGGGAGAAGGUCGAUAGCUAC”, the “apparent Kd” value runs as follows: under setting [3], 260 nM; under setting [4], 87.4 nM.
For the sequence “GGACGUUACAUCUACAUGAGGAUCACCCAUGUCUCUUGAGAUGAGGAUAUGUAUACGAAUCGUUUAUAGAAGGCAUGAACGUCC”, the “apparent Kd” value under setting [3] amounted to 144 nM and the “apparent Kd” value under setting [4] amounted to 138 nM.
Turning to “GUAGCAUACCGAGGAUAUUCUAACCGGAAACGGACAUGAGGAUCACCCAUGUGGCGAAAGCCUUGGGAGAAGGCGGAAUGCUAC”, the “apparent Kd” value runs as follows: under setting [3], 12.3 nM; under setting [4], 12.8 nM.
On to “UUACAUACAAAGGUACAUGAGGAUCACCCAUGUUUGUUGGGAAGAAGGGUAACAGUACUACACAUACAGGAUAUUUCACAAAUA”, for which the “apparent Kd” value by setting is: under setting [3], 86.8 nM; under setting [4], 56.4 nM.
Regarding “GACCUCACGGUCAGGAUAUCAGAACGUAAUGCGCAUGAGAAGGGACAUGAGGAUCACCCAUGUGGGCUCGUCGC”, the “apparent Kd” value was determined as 13.5 nM under setting [1] and 17 nM under setting [2].
Take “UUGUUCUGAGGAUAUACAUGAGGAUCACCCAUGUGUUUCUGCUAGGAGACUAGCGAAUGUAGAAGGCUGUUCUC”: the “apparent Kd” value was found to be 19.4 nM under setting [1] and 19.9 nM under setting [2].
Take “GCGGAACAUGAGGAUCACCCAUGUAAAGGGUGUAAAGGAUAUUAUUGGGAGAAGGUAGGGUAAGAAGGUUGCUUGG”: the “apparent Kd” value reads like this: under setting [3], 887 nM; under setting [4], 1280 nM.
As for “GUGUACGGAGGAUAUAUAUGGGCAGCAUACGCUGCAGCUUCACAUGAGGAUCACCCAUGUAGAAGGCUGUACAC”, the “apparent Kd” value reads like this: under setting [1], 25 nM; under setting [2], 200 nM.
“AUACAUGAGGAUCACCCAUGUUACUGGGUCUAUAUAGAACGUAGAAGGAUGAUAUUAUAAAUAUCAUAGGAUAUACUAUUUUGU”: the “apparent Kd” value reads like this: under setting [1], 29.9 nM; under setting [2], 35.3 nM.
For “GUUUAGUGAGGAUAUGUGGCAUCGCUCGAGCGCGGUCGGCUACAGAAGGCACAUGAGGAUCACCCAUGUUUCUC”, the “apparent Kd” value was determined as 41.8 nM under setting [1] and 471 nM under setting [2].
The matching figures for “GUCAGCUAGUGAGGAUAUACAACACUGCUUCGGCAGUGUAUUAAGAUCACAUGAGGAUCACCCAUGUAGAAGGCACGAGCUGAU”: 13.8 nM and 273 nM.
The matching figures for “UGUUGUUCAGGAUAUGAUGUCUUAUACAUGAGGAUCACCCAUGUGGGUCCUGAUUUGGCGUCAGAAGGGAAUGUUG”: 551 nM and 569 nM.
The matching figures for “AGUCAGAGAGGAUAUACAUGGGAAAAAAAAGUAAGAUCCCUACAUGAGGAUCACCCAUGUAGAAGGCUCUGACA”: 28.6 nM and 36 nM.
Take “CCGCUCGAGCAGAAGGCAAUGAGGGUUAUACAUUGAGGAUAUGCUACGUACGUGGUACAUGAGGAUCACCCAUGUAGCCUAUCU”: the “apparent Kd” value by setting is: under setting [3], 788 nM; under setting [4], 93.4 nM.
With “GACUGAUUGUAGAAGGUACUUGACAAUAUAUUUAAUUAUUGUAGACAUGAGGAUCACCCAUGUAGUAAGGAUAUACUUAUAACA”, the “apparent Kd” value is 18.4 nM under setting [3] and 9.96 nM under setting [4].
“AUCAGCUCGUCAGGAUAUACGACACUGCGUCAGCAGUGUGGUAAGAUCACAUGAGGAUCACCCAUGUAGAAGGGACGAGCUGAU”: the “apparent Kd” value by setting is: under setting [1], 6.87 nM; under setting [2], 28.1 nM.
The matching figures for “CAUUAACAUGAGGAUCACCCAUGUGAGGAUAUGAUAUUACUAGGACGGCUGUAAUCAAUCAGAAGGCACAUCUU”: 20.4 nM and 44.5 nM.
For the sequence “CUACCUUAUGAGAAGGCGAUUAUGAAACAUGAUCGAGGAUAUCAUGUAAACAUGAGGAUCACCCAUGUAUGGGUAUUAUGGUAA”, the “apparent Kd” value is, setting by setting: under setting [3], 211 nM; under setting [4], 32.8 nM.
Turning to “GUCCUACAUGAGGAUCACCCAUGUGAGGAUAUGGAUUCGCUGGCCGUAGCCAGUGGAUCCAGAAGGCGCGUGAU”, the “apparent Kd” value was 63.1 nM under setting [1] and 64.8 nM under setting [2].
As to “CGUAAGAUGCAGAAGGUGUUAGCUAGAGCUACGACAUGAGGAUCACCCAUGUACUAGAAACAGUACAAGGAUAUGCAUCUUACG”, the “apparent Kd” value was 17.3 nM under setting [3] and 6.56 nM under setting [4].
As to “GGAUGACAAAGUCAUCCAUUACGAACAUGAGGAUCACCCAUGUAGGAUAUGCUUCUCAAAGAGAAGCAGAAGGACAUGUGUCUU”, the “apparent Kd” value is, setting by setting: under setting [1], 30.1 nM; under setting [2], 157 nM.
For “AAUUAUUGAUGAGGAUAUUGUGGUGAAACACCACAAGAAGGCAUUAUACACAUGAGGAUCACCCAUGUGAGCCUGAUGCAUAUA”, in that order: 17.3 nM and 28.9 nM.
In the case of “AAAACAUGAGGAUCACCCAUGUAAAGAUCGGUUAAUAGAGGUGAGGAUAUACUAAAUUUUGGGUGGUAGAAGGCACUGGGUACA”, the “apparent Kd” value came out at 187 nM under setting [3] and 122 nM under setting [4].
In the case of “UUAGAGGAUUAAGGAUAUGCAGAGAGAUCAUGCGCGUCGCGCACAUGAGGAUCACCCAUGUAAGAGCAGAAGGUAACUAUGAUC”, the “apparent Kd” value under setting [1] worked out at 19.9 nM and the “apparent Kd” value under setting [2] was determined as 18.4 nM.
As for “AGUACUCAAAGAGUACCCAUACGGACAUGAGGAUCACCCAUGUAGGAUAUGCUACUCAAAGAGUAGUAGAAGGACAUGUUCCUC”, the “apparent Kd” value reads like this: under setting [1], 12.4 nM; under setting [2], 43.6 nM.
With “AUGAGGUCAGGAUAUGCAUGGCGGGACUUGCGUCGUGGCGUGCAGAAGGGACAUGAGGAUCACCCAUGUGGAGC”, the “apparent Kd” value amounted to 73.4 nM under setting [1] and 169 nM under setting [2].
For “GCCUAGCCCAGGCCCACGGCAUCACAGGAUAUGCCGAUAACAUGAGGAUCACCCAUGUCAACUCCGCAGAAGGGUGAUAUCGUG”, the “apparent Kd” value reads like this: under setting [3], 174 nM; under setting [4], 28.8 nM.
Turning to “GUAGUGUAUGUAGGAUAUGUGAAGGAAACCUUUACAGAAGGACAUGAGGAUCACCCAUGUAUUACAGUCAGCAAUCUGACUGUU”, the “apparent Kd” value under setting [1] is 28.4 nM and the “apparent Kd” value under setting [2] was 107 nM.
The matching figures for “UGAUGACCUGUACCUAGUUGGUGACAUGAGGAUCACCCAUGUCAGGAUAUCGGGUUUGAAAACAACGAGAAGGGACAACGGGCG”: 12.6 nM and 13 nM.
With “AGAAAGGAAGGAUAUACAAGAAAGCUGGGCAACGUCUCAGAACAUGAGGAUCACCCAUGUAGAAGGUCCAGGAA”, the “apparent Kd” value by setting is: under setting [1], 25.2 nM; under setting [2], 34.3 nM.
With “AGAUGACAAUGUCAUCUUCGUCGGACAUGAGGAUCACCCAUGUAGGAUAUGCUACUCAAAGAGUAGCAGAAGGACAUGUGUCUU”, the “apparent Kd” value is, setting by setting: under setting [1], 19.7 nM; under setting [2], 41.1 nM.
With “AAUAUGUUGCAGAAGGCUAUAUUGUGGUAGUACCUCAUGACAUGAGGAUCACCCAUGUUUGUGUUGGAGGAUAUGCAAUAUAUU”, the “apparent Kd” value was found to be 16.2 nM under setting [1] and 64.9 nM under setting [2].
As to “UUAAUUCGAAACAUGAGGAUCACCCAUGUGUUGUGGUUAAUAUAGGAUAUGUGGAUACUUUUUUGACAGAAGGAUGAUGGUACU”, the “apparent Kd” value was determined as 13.3 nM under setting [3] and 11.6 nM under setting [4].
Take “GCACGAUAUCAGGAUAUGACUAGCUGCGGCUAGUCAGAAGGGAUGACAUGAGGAUCACCCAUGUGAUCACGUGC”: the “apparent Kd” value turned out to be 57.6 nM under setting [1] and 78.7 nM under setting [2].
The matching figures for “CAGCACGGAAACAAAGUCUUCGGACAUGAGGAUCACCCAUGUGAGGAUAUGCCUACUAAAAGUAGGCAGAAGGCACGCGUGCUG”: 17.1 nM and 62.6 nM.
Regarding “AGAUAUGAUGCAGGAUAUCUAUCUUGAAUGAGGAGAGAAGGGCAAGCAGAGAGAUAAGCCUUAUGACAUGAGGAUCACCCAUGU”, the “apparent Kd” value under setting [1] worked out at 10.2 nM and the “apparent Kd” value under setting [2] is 8.61 nM.
“GGAGUGUGAGGAUAUAUGGUGAAGGUGAAGAGAGAGGAGGAGUAGAAGGUACAUGAGGAUCACCCAUGUUUAGG”: the “apparent Kd” value runs as follows: under setting [1], 47 nM; under setting [2], 41.3 nM.
In the case of “GCUAUCGAUGUAGGAUAUGCUAGGGAAACCCUGGCAGAAGGACAUGAGGAUCACCCAUGUCAAUGAGUGAAGAGAAGAGAUGGC”, the “apparent Kd” value by setting is: under setting [1], 43.3 nM; under setting [2], 127 nM.
The matching figures for “GGAUAGGACAGAGGAUAUACGUGCUAGAGAUACUAGCAAAAUUUCCUCACAUGAGGAUCACCCAUGUAGAAGGCUCUCCUAUCG”: 8.7 nM and 31.5 nM.
With “AGAUCACAUGAGGAUCACCCAUGUGAGGAUAUGAUACUAUGUACUUCGGUACAUAGUAUCAGAAGGCAUAUGAA”, the “apparent Kd” value runs as follows: under setting [1], 27.7 nM; under setting [2], 33.4 nM.
As for “GAGCGAAAGCUCAAUGUCGAUAGCAGAAGGACAUGAAAACAUGAAAAUACAUGAGGAUCACCCAUGUAGGAUAUGCUAUCGACU”, the “apparent Kd” value reads like this: under setting [1], 6.7 nM; under setting [2], 24.3 nM.
For “CAGUAGAUCCGAGGAUAUACAAUCCGGAAACGGUACAUGAGGAUCACCCAUGUAGAAGGCGGAUCUACAGGUACUAAAGUACCG”, in that order: 6.37 nM and 9.59 nM.
